From PubChem
H9c2 protect: protects H9c2 cardiomyocytes from peroxide injury; H2O2 injury protection, ATPLite, 2 h; protection from H2O2 cell death, % at 20 µM; actives 0.63% (n = 360,000); AID 588492;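 active means compounds giving at least 50% protection of heart cells from peroxide-induced death in the single-dose screen, raw or plate-pattern-corrected value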;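 further: 0% = DMSO wells with peroxide and 100% = DMSO wells without peroxide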
Rin1-Abl PPI inh: blocks binding of human Rin1 to Abl. P00519+Q13671. TR-FRET Rin1/Abl binding, biochemical. inhibition, % at 7.35 µM. actives 0.4% (n = 360,000). AID 588664; in the data active means inhibition above about 5%, passing the limit was not always enough
PKA-R1A activ: activates the PKA-R1A holoenzyme complex; PKA-R1A dissociation, Cy5-IP20 fluorescence polarization; scaled: DMSO 0%, 113 µM cGMP 100%; actives 0.083% (n = 340,000); P00514+P68181; AID 504707; activation, % at 11.4 µM;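 active means percent activation above the mean of all tested compounds plus 3 SD, cut at about 19% in these data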;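 further: higher means more PKAc released from R1A so a rise in polarization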
Tb MetRS inh: blocks T. brucei methionyl-tRNA synthetase activity; purified T. brucei MetRS, ATP depletion, Kinase-Glo luminescence; inhibition, % at 11.9 µM; actives 0.4% (n = 360,000); AID 624268;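 active means inhibition above a per-plate cutoff of the control wells' mean inhibition plus 3 SD, cut at about 5.5% in these data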;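 further: 0% = DMSO wells median and 100% = median of wells with control inhibitor compound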
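assay system = parasite MetRS enzyme | timing = 15 min preincubation, 2 h reaction, all 25 °C | evaluation = percent inhibition relative to median high and low control wells | medium = HEPES buffer containing pyrophosphatase, BSA, spermine, DTT | compound = single dose, 11.9 µM final nominal, 0.9% final DMSO | detection = Kinase-Glo luminescence, ATP depletion format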
PKA-R2B activ: activates the human PKA-R2B holoenzyme complex. PKA-R2B holoenzyme dissociation, Cy5-IP20 fluorescence polarization; R2B truncated from residue 108, S112A mutant; 0% DMSO only, 100% 113 µM cGMP. activation, % at 11.4 µM. actives 0.079% (n = 340,000). AID 504700;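 active means activation above a cutoff set at the mean over all compounds plus 3 SD, cut at about 18% in these data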;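 further: higher means more holoenzyme dissociation and a rise in polarization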
Target sequence (P31323 whole entry, looked up, other chains not shown, the tested form may be a part): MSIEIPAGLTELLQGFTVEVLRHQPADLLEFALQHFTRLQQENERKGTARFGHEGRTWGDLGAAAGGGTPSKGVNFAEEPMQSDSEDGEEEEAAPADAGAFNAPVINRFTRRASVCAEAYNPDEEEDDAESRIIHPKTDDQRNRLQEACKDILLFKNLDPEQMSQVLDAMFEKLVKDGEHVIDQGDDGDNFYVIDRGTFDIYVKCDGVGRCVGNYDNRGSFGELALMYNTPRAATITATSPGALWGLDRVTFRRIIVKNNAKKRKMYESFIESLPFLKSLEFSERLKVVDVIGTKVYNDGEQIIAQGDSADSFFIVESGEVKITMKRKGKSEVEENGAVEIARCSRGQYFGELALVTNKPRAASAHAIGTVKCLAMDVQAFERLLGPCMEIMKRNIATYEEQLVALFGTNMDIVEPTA
Starred values were filed as active, the others as inactive; . = no result shown. In the library only some 1.5% were active in any assay of this set; here they are far more common.

SMILES	H9c2 protect	Rin1-Abl PPI inh	PKA-R1A activ	Tb MetRS inh	PKA-R2B activ
CC(C)(C)N(Cc1ccccc1)C(=O)COC(=O)Cn1[nH]c(=O)c2ccccc2c1=O	26.6	0.8	1.5	0.0	-7.3
COc1ccc(NC(=O)CSc2ccc3nnc(CCNC(=O)c4ccccc4)n3n2)cc1OC	5.8	1.7	-3.4	-0.4	-2.0
CNC(=O)COc1coc(CN2CCN(C(=O)c3ccco3)CC2)cc1=O	0.8	0.9	-4.3	-0.4	-2.1
CCOC(=O)c1cnc(-n2nc(C)cc2C)nc1NCCc1ccccc1	60.9*	1.5	-9.7	-0.2	-4.6
Cc1ccccc1S(=O)Cc1ccc(C(=O)N2CCN(C(=O)c3ccco3)CC2)o1 (stereo unspecified)	0.0	1.6	-0.2	0.1	3.1
Cn1c(=O)c2[nH]c(NN=Cc3ccc(Br)cc3)nc2n(C)c1=O	57.5*	1.4	-2.2	-0.1	4.3
N#Cc1c(NC(=O)c2ccc(Br)o2)n(-c2ccccc2)c2nc3ccccc3nc12	-4.5	7.7*	-8.6	1.4	3.4
O=c1[nH]c2cccnc2c2ccsc12	58.5*	0.8	2.8	0.3	7.2
COc1ccc2[nH]c(=O)c(CN(CCO)S(=O)(=O)c3c(C)ccc4nsnc34)cc2c1	19.1	0.6	-4.6	-1.6	-5.7
Nc1ncc(Br)cc1S(=O)(=O)NCCC(=O)NCCc1ccccc1	-2.3	-1.7	-11.5	-0.1	-7.8
CCC(C)C(=O)Nc1c2c(nc3c1CCC3)CCCC2 (stereo unspecified)	-3.3	3.3	8.0	-0.2	1.6
Cn1c2ccccc2c2cc(/C=N/NC(=O)c3cc(O)ccc3O)ccc21	53.3*	2.9	-12.0	0.6	-12.4
COc1cccc(OC)c1-c1nn2c(-c3ccco3)nnc2s1	53.6*	-0.2	1.6	0.2	-3.7
O=c1ccnc(SCCc2ccc([N+](=O)[O-])cc2)[nH]1	-3.6	-3.5	7.9	0.0	-1.1
O=C(CN1CCN(c2cccc(C(F)(F)F)c2)CC1)N(C1CCCC1)C1CCS(=O)(=O)C1 (stereo unspecified)	-6.1	0.2	5.1	-0.3	2.7
O=C(CSc1nc2ccccc2c(=O)[nH]1)N1CCOCC1	67.4*	-2.2	-1.2	-0.5	3.2
CCOc1ccc(-c2c(C(=O)N/N=C/c3c[nH]c4ccccc34)nnn2-c2nonc2N)cc1	54.2*	2.5	-13.4	0.5	-11.5
NNC(=O)c1cc2ccccc2cc1O	64.8*	-0.7	2.6	-0.2	9.9
CC(OC(=O)CCc1nc2ccccc2c(=O)[nH]1)C(=O)Nc1cccc(C(F)(F)F)c1 (stereo unspecified)	33.5	2.2	-12.2	0.0	-5.2
O=c1cc(-c2ccccc2)oc2cc(O)c(O)c(O)c12	9.3	20.6*	-2.8	0.6	6.8
O=C(CSc1nc2ccccc2c(=O)[nH]1)N1CCCCCC1	50.7*	0.5	-3.9	0.2	5.5
O=C(Nc1cccnc1)c1sc(Nc2ccccc2)nc1-c1ccccc1	65.3*	-0.9	-8.0	0.2	-2.7
O=C(/C=C/c1ccc(Cl)cc1Cl)NCc1ccncc1	19.5	-0.4	2.4	8.9*	4.8
COc1ccccc1C(=O)NC(=O)COC(=O)CN1C(=O)NC(C)(C)C1=O	5.8	2.9	-4.5	0.0	-4.3
COc1cc(/C=C/C(=O)c2ccc3c(c2)OCCO3)cc(Br)c1OCC(=O)N(C)C	12.7	-3.4	-2.4	-0.4	-9.0
SMILES	H9c2 protect	Rin1-Abl PPI inh	PKA-R1A activ	Tb MetRS inh	PKA-R2B activ
COc1ccc2[nH]c(=O)c(CN(Cc3cccs3)S(=O)(=O)c3cccc4nsnc34)cc2c1	73.1*	0.3	1.0	0.5	4.5
CC(Oc1ccccc1)C(=O)Nc1nc(-c2ccccn2)cs1 (stereo unspecified)	51.6*	4.3	16.5	0.1	-3.5
Cc1ccc(CN2CCN(CC(=O)N/N=C/c3c[nH]c4ccccc34)CC2)cc1	9.2	-2.2	-8.7	0.8	1.5
O=C(O)c1ccc(N/N=C/c2ccc(-c3ccc(Br)cc3)o2)cc1	-1.6	11.9*	-2.9	1.5	0.9
NC(=S)N=Nc1c(O)[nH]c2ccc(F)cc12	-0.5	-6.4	4.7	0.2	-2.2
COC(=O)c1ccc([C@@H]2C[C@H]3CN(Cc4cccnc4)C(=O)[C@]34CCCN24)cc1	-0.1	-0.4	0.9	-0.7	-11.2
O=C(OCN1C(=O)c2ccccc2C1=O)c1cc(S(=O)(=O)N2CCOCC2)ccc1F	5.4	-0.7	-2.1	-0.3	-7.2
Cn1c(=O)n(C)c2cc3[nH]cnc3cc21	7.8	2.9	-10.8	-0.8	-2.5
CC(C)c1cc(N2CCN(C(=O)c3ccco3)CC2)n2c(nc3ccccc32)c1C#N	51.6*	-1.0	-10.9	-0.3	-1.2
COC(=O)C1=C(C)N(CCc2ccc(OC)cc2)C(=O)C1	100.3*	-1.0	-11.8	-1.1	-5.3
COCCN(C(=O)c1csnn1)C(C(=O)NC1CCCCC1)c1ccccc1 (stereo unspecified)	1.3	-1.1	4.7	0.1	0.0
Cc1ccccc1NC(=O)CCC(=O)N/N=C/c1c[nH]c2ccccc12	8.4	-2.4	-8.8	-0.4	-6.6
Cc1c(C=O)c2ccccn2c1C(=O)c1ccc(Cl)c([N+](=O)[O-])c1	51.2*	-0.4	-4.0	0.6	-9.4
C#CCOCCOCCOCCNc1nc(N2CCN(C(=O)CCCCCCCCCCNC(=O)[C@@H](CCSC)n3cc(CCO)nn3)CC2)nc(N2CCN(C(=O)CCCCCCCCCCNC(=O)[C@H]([C@@H](C)CC)n3cc(CCCCN=C(N)N)nn3)CC2)n1	-5.6	24.5*	-3.8	0.5	-3.1
Cc1sc2nc(SCC(=O)N3CCOCC3)[nH]c(=O)c2c1C	60.9*	-0.2	-5.5	1.4	-6.7
CC(Oc1ccccc1)C(=O)Nc1nc(-c2ccncc2)cs1 (stereo unspecified)	-6.9	-0.9	0.8	-0.5	-10.3
CCCCC1(C(=O)OCC)CC(CSC(=N)N)OC1=O (stereo unspecified)	1.0	3.7	1.1	-1.1	-1.6
Cn1c(=O)[nH]c(=O)c2c1nc(NCCc1ccccc1)n2CC(O)COc1ccccc1 (stereo unspecified)	59.5*	1.6	-14.0	0.2	-0.4
O=C(/C=C/c1ccc(Cl)cc1Cl)Nc1ccncc1	-10.3	-4.0	2.9	3.2	-1.5
C[C@H](CO)N1C[C@H](C)[C@@H](CN(C)S(=O)(=O)c2cccs2)Oc2ccc(NC(=O)Nc3ccccc3)cc2C1=O	67.5*	-5.2	-1.0	3.7	-1.4
O=C(NCCO)c1cc2ccccc2cc1O	1.0	-6.7	-10.8	0.1	4.8
CC1CCN(Cc2nc3c(c(=O)n(C)c(=O)n3C)n2CCCc2ccccc2)CC1	56.0*	-0.5	-6.8	-0.8	5.0
C/C(=N\NC(=O)c1ccccc1OCc1ccc(F)cc1)c1ccccn1	53.0*	1.9	8.6	-0.2	3.8
COc1ccc(N(C(=O)Cn2nnc(-c3ccc(F)cc3)n2)C(C)C(=O)NC2CCCC2)cc1 (stereo unspecified)	0.9	1.5	1.3	-0.7	2.0
Cc1nn(-c2ccccc2)c(N2CCCC2)c1/C=N/NC(=O)c1cc(-c2ccccc2)nc2ccccc12	20.8	-2.1	-3.7	0.0	-4.6
O=C(Nc1c2c(nn1-c1cccc(Cl)c1)CS(=O)(=O)C2)c1ccco1	-2.2	0.8	7.4	-0.6	0.6
